According to ChEMBL document CHEMBL1629552, “In vitro and in vivo treatments of echinococcus protoscoleces and metacestodes with artemisinin and artemisinin derivatives” (Antimicrob Agents Chemother, 2008):
Active and inactive are the calls of the source. The rule behind the calls is not given here.

Columns and labels:
[1] = tested on: Echinococcus multilocularis; assay: Antimicrobial activity against Echinococcus multilocularis metacestode assessed as increase in alkaline phosphatase activity at 40 uM
[2] = tested on: Echinococcus multilocularis; assay: Antimicrobial activity against Echinococcus multilocularis metacestode assessed as increase in alkaline phosphatase activity at 40 uM within 4 days; assay type: functional, organism-based
Method in brief: (§1)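 In vitro-cultured E. multilocularis metacestode vesicles were treated for 12 days with compounds at 40 μM (10 mM DMSO stocks). Albendazole was the positive control and matching DMSO the negative control. Culture supernatant was sampled daily and stored at −20°C, and parasite alkaline phosphatase (EmAP) activity was assayed at the time points shown.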

Echinococcus granulosus [3] = assay: Antimicrobial activity against Echinococcus granulosus protoscoleces assessed as reduction in protoscoleces viability at 40 uM by trypan blue exclusion assay; assay type: functional
Method in brief: (§2)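 E. granulosus protoscoleces were isolated and kept in vitro per earlier work. Compounds from 10 mM DMSO stocks were added at 4, 10 and 40 μM, with nitazoxanide as positive control and DMSO as solvent control. Viability was scored microscopically by trypan blue exclusion over days of culture. The experiment was repeated three times.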

Echinococcus granulosus [4] = assay: Antimicrobial activity against Echinococcus granulosus protoscoleces assessed as reduction in protoscoleces viability at 10 uM by trypan blue exclusion assay; assay type: functional
Method in brief: as §2

[5] = tested on: Echinococcus multilocularis; assay: Antimicrobial activity against Echinococcus multilocularis metacestode assessed as loss of multicellular structure of germinal layer by transmission electron microscopy; assay type: functional, organism-based
Echinococcus granulosus [6] = assay: Antimicrobial activity against Echinococcus granulosus metacestode assessed as loss of multicellular structure of germinal layer by transmission electron microscopy; assay type: functional
Mus musculus = species on record: Mus musculus; assay: Toxicity against Echinococcus multilocularis -infected in BALB/c mouse assessed as adverse effect; assay type: organism-based; settings: in vivo
[7] = tested on: Echinococcus multilocularis; assay: Antimicrobial activity against Echinococcus multilocularis -infected in BALB/c mouse assessed as parasite weight at 200 mg/kg body weight intragastrically administered 8 weeks post-infecion (reference value: 5.71+/-1.79 g); assay type: functional; settings: route intragastric
Echinococcus granulosus [8] = assay: Antimicrobial activity against Echinococcus granulosus protoscoleces assessed as reduction in protoscoleces viability at 40 uM after 6 days by trypan blue exclusion assay; assay type: functional
Method in brief: as §2

[9] = tested on: Echinococcus multilocularis; assay: Antimicrobial activity against Echinococcus multilocularis metacestode assessed as increase in alkaline phosphatase activity at 40 uM after 8 days; assay type: functional, organism-based
Method in brief: as §1

Echinococcus granulosus [10] = assay: Antimicrobial activity against Echinococcus granulosus protoscoleces assessed as reduction in protoscoleces viability at 40 uM upto 2 days by trypan blue exclusion assay; assay type: functional
Method in brief: as §2

Row | SMILES | Activity [1] | Activity [2] | Activity (Echinococcus granulosus [3]) | Activity (Echinococcus granulosus [4]) | Activity [5] | Activity (Echinococcus granulosus [6]) | Activity (Mus musculus) | Activity [7] | Activity (Echinococcus granulosus [8]) | Activity [9] | Activity (Echinococcus granulosus [10])
1 | C[C@@H]1CC[C@H]2[C@@H](C)C(=O)O[C@@H]3O[C@@]4(C)CC[C@@H]1[C@]32OO4 | inactive | inactive | inactive | – | – | – | – | – | – | – | –
2 | C[C@H]1[C@H](OC(=O)CCC(=O)O)O[C@@H]2O[C@@]3(C)CC[C@H]4[C@H](C)CC[C@@H]1[C@@]24OO3 [ARTESUNATE] | inactive | Active | Active | inactive | Active | Active | Non-toxic | 4.6 g | – | – | –
3 | CO[C@H]1O[C@@H]2O[C@@]3(C)CC[C@H]4[C@H](C)CC[C@@H]([C@H]1C)[C@@]24OO3 | inactive | inactive | inactive | – | – | – | – | – | – | – | –
4 | CC(=O)Oc1ccccc1C(=O)Nc1ncc([N+](=O)[O-])s1 | – | – | – | Active | – | – | – | – | – | – | –
5 | C[C@H]1[C@@H](O)O[C@@H]2O[C@@]3(C)CC[C@H]4[C@H](C)CC[C@@H]1[C@@]24OO3 [ARTENIMOL] | inactive | – | Active | inactive | Active | Active | Non-toxic | 4.11 g | 90% | Active | inactive
6 | CCCSc1ccc2[nH]c(NC(=O)OC)nc2c1 [ALBENDAZOLE] | – | – | – | – | – | – | – | 2.96 g | – | – | –
